Assay results gathered from unrelated publications.
Each line is one published result; the experiments were not run side by side.
Target: Serine/threonine-protein kinase STK11 (STK11, Homo sapiens, UniProt Q15831)
Sequence (Q15831 1-433, as in one of the studies): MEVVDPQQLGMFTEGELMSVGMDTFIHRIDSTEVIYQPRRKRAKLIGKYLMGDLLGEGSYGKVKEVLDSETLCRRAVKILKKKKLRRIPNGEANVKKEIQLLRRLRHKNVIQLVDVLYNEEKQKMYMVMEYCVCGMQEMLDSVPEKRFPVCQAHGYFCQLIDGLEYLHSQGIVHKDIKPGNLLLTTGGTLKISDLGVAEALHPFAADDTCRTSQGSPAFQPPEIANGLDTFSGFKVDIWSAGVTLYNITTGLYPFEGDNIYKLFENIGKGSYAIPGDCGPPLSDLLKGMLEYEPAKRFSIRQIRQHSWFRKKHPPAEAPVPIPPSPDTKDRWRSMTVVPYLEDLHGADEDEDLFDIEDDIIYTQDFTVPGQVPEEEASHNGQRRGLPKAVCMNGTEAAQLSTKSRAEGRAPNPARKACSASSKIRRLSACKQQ

The remaining binding of `Cc1nn(C)cc1-c1nc2c(N3CCN(Cc4ccc(Cl)cc4)CC3)c(Cl)cnc2[nH]1` is reported as 100% (binding; competition with immobilised ligand; 1 µM).
With `N#CC1(c2ccccn2)CCN(Cc2cc(C(=O)O)c(=O)n3ccccc23)CC1` the remaining binding was 100% (cell-free assay; competition with immobilised ligand; 1 µM).
For `Nc1ncc(-c2nc(N3CCOCC3)nc(N3CCOCC3)n2)c(C(F)F)n1`, the remaining binding was 91% (binding; competition with immobilised ligand; 10 µM).
`O=c1[nH]c2ccccc2n1C1CCN(Cc2ccc(-c3[nH]c4cc5ncnc5cc4nc3-c3ccccc3)cc2)CC1` gave a remaining signal of 95.6% (cell-free assay; 0.5 µM).
With `COc1cc(Nc2ncc(F)c(Nc3ccc4c(n3)NC(=O)C(C)(C)O4)n2)cc(OC)c1OC` the inhibition was 0% (binding; 10 µM).
`CC(C)(C)c1cc(C=C(C#N)C#N)cc(Br)c1O` has a remaining activity of 85.2% (enzyme activity; inhibitor; 0.5 µM).
With `Cn1cncc1[C@@](O)(COc1ccc(C#N)cc1-c1ccc(OC(F)(F)F)cc1)c1ccc(C#N)cc1` the remaining binding was 100% (cell-free assay; competition with immobilised ligand; 1 µM).
With `COc1ncccc1-c1cnn2ccc(N3CCN(C(=O)OC(C)C)CC3)nc12` the remaining binding was 9.7% (binding; competition with immobilised ligand; 1 µM).
